Source: ChEMBL document CHEMBL4219101, “Discovery of 18β-glycyrrhetinic acid conjugated aminobenzothiazole derivatives as Hsp90-Cdc37 interaction disruptors that inhibit cell migration and reverse drug resistance” (Bioorg Med Chem, 2018)

How the values were obtained:
MCF7 = test: Antiproliferative activity against human MCF7 cells after 48 hrs by MTT assay; format: functional, cell-based; conditions: MCF7, 48 h
Outline: (§1)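 Cells in log phase seeded at about 1.0 × 10^5 cells/mL in 96-well plates, left 12 h at 37 °C, 5% CO2. Compounds dissolved in DMSO, added at 2.5, 5, 10, 20 and 50 µM, 48 h exposure. Absorbance read at 570/630 nm dual wavelength. Survival expressed relative to negative control. IC50 by Bliss method (n = 5), tests done in triplicate.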

[1] = Inhibition of His-tagged full-length Hsp90 (unknown origin)/GST-tagged Cdc37M (unknown origin) interaction after 1 hr by HTRF assay; parameters: species or system Homo sapiens
Outline: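 TR-FRET in PBS containing 400 mM KF, pH 7.3. His-tagged full-length Hsp90 and GST-Cdc37M, each 250 nM final, incubated with compound for 1 h at 37 °C. Anti-GST-Cryptate and anti-6His-XL665 then added for a further 0.5 h at 37 °C. Excitation 320 nm, emission 665/620 nm, reported as ratio ×10,000. Negative and blank controls run in each assay.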

HCT-116 = test: Antiproliferative activity against human HCT116 cells after 48 hrs by MTT assay; format: functional, cell-based; conditions: HCT-116, 48 h; outline: as §1
A549 = test: Antiproliferative activity against human A549 cells after 48 hrs by MTT assay; format: functional, cell-based; conditions: A549, 48 h; outline: as §1
HepG2 = test: Antiproliferative activity against human HepG2 cells after 48 hrs by MTT assay; format: functional, cell-based; conditions: HepG2, 48 h; outline: as §1

Structure (SMILES) | IC50 (MCF7) | IC50 [1] | IC50 (HCT-116) | IC50 (A549) | IC50 (HepG2)
CCOC(=O)[C@@]1(C)CC[C@]2(C)CC[C@]3(C)C(=CC(=O)[C@@H]4[C@@]5(C)CC[C@H](OC(=O)CCC(=O)Nc6nc7c(OC)cccc7s6)C(C)(C)[C@@H]5CC[C@]43C)[C@@H]2C1 | 20.1 µM | 10.4 µM | 23.1 µM | 16.4 µM | 21.9 µM
CC1(C)[C@@H](O)CC[C@]2(C)[C@H]3C(=O)C=C4[C@@H]5C[C@@](C)(C(=O)O)CC[C@]5(C)CC[C@@]4(C)[C@]3(C)CC[C@@H]12 [ENOXOLONE] | 74.8 µM | 78.4 µM | 91.2 µM | 84.2 µM | 94.5 µM
CC1(C)[C@@H](O)CC[C@]2(C)[C@H]3C(=O)C=C4[C@@H]5C[C@@](C)(C(=O)Nc6nc7c(Br)cccc7s6)CC[C@]5(C)CC[C@@]4(C)[C@]3(C)CC[C@@H]12 | > 100 µM | > 100 µM | > 100 µM | > 100 µM | > 100 µM
CCOC(=O)[C@@]1(C)CC[C@]2(C)CC[C@]3(C)C(=CC(=O)[C@@H]4[C@@]5(C)CC[C@H](OC(=O)CCC(=O)Nc6nc7c(C)cccc7s6)C(C)(C)[C@@H]5CC[C@]43C)[C@@H]2C1 | 26.5 µM | 21.9 µM | 26.3 µM | 22.8 µM | 31.8 µM
COc1ccc2nc(NC(=O)[C@@]3(C)CC[C@]4(C)CC[C@]5(C)C(=CC(=O)[C@@H]6[C@@]7(C)CC[C@H](O)C(C)(C)[C@@H]7CC[C@]65C)[C@@H]4C3)sc2c1 | 52.7 µM | 62.4 µM | 54.2 µM | 51.1 µM | 60.1 µM
Cc1cccc2sc(NC(=O)[C@@]3(C)CC[C@]4(C)CC[C@]5(C)C(=CC(=O)[C@@H]6[C@@]7(C)CC[C@H](O)C(C)(C)[C@@H]7CC[C@]65C)[C@@H]4C3)nc12 | > 100 µM | > 100 µM | > 100 µM | > 100 µM | > 100 µM
CC(=O)O[C@H]1CC[C@]2(C)[C@H]3C(=O)C=C4[C@@H]5C[C@@](C)(C(=O)Nc6nc7ccc(F)cc7s6)CC[C@]5(C)CC[C@@]4(C)[C@]3(C)CC[C@H]2C1(C)C | 71.2 µM | 54.3 µM | > 100 µM | 85.5 µM | 65.6 µM
CC1(C)[C@@H](O)CC[C@]2(C)[C@H]3C(=O)C=C4[C@@H]5C[C@@](C)(C(=O)Nc6nc7ccc(Cl)cc7s6)CC[C@]5(C)CC[C@@]4(C)[C@]3(C)CC[C@@H]12 | 16.5 µM | 36.9 µM | 16.3 µM | 22.8 µM | 21.8 µM
CCOC(=O)[C@@]1(C)CC[C@]2(C)CC[C@]3(C)C(=CC(=O)[C@@H]4[C@@]5(C)CC[C@H](OC(=O)CCC(=O)Nc6nc7c(Br)cccc7s6)C(C)(C)[C@@H]5CC[C@]43C)[C@@H]2C1 | 24.4 µM | 15.3 µM | 26.8 µM | 20.7 µM | 29.9 µM
CCOC(=O)[C@@]1(C)CC[C@]2(C)CC[C@]3(C)C(=CC(=O)[C@@H]4[C@@]5(C)CC[C@H](OC(=O)CCC(=O)Nc6nc7ccc(C)cc7s6)C(C)(C)[C@@H]5CC[C@]43C)[C@@H]2C1 | 22.5 µM | 14.9 µM | 23.6 µM | 19.1 µM | 27.5 µM
CC(=O)O[C@H]1CC[C@]2(C)[C@H]3C(=O)C=C4[C@@H]5C[C@@](C)(C(=O)Nc6nc7c(Br)cccc7s6)CC[C@]5(C)CC[C@@]4(C)[C@]3(C)CC[C@H]2C1(C)C | > 100 µM | > 100 µM | > 100 µM | > 100 µM | > 100 µM
CC1(C)[C@@H](O)CC[C@]2(C)[C@H]3C(=O)C=C4[C@@H]5C[C@@](C)(C(=O)Nc6nc7c(Cl)cccc7s6)CC[C@]5(C)CC[C@@]4(C)[C@]3(C)CC[C@@H]12 | 71.2 µM | 65.6 µM | > 100 µM | 75.4 µM | 69.6 µM
CC1=C(O)C(=O)C=C2C1=CC=C1[C@@]2(C)CC[C@@]2(C)[C@@H]3C[C@](C)(C(=O)O)CC[C@]3(C)CC[C@]12C [CELASTROL] | 6.84 µM | 6.22 µM | 5.26 µM | 6.59 µM | 6.17 µM
CC(=O)O[C@H]1CC[C@]2(C)[C@H]3C(=O)C=C4[C@@H]5C[C@@](C)(C(=O)Nc6nc7ccccc7s6)CC[C@]5(C)CC[C@@]4(C)[C@]3(C)CC[C@H]2C1(C)C | > 100 µM | > 100 µM | > 100 µM | > 100 µM | > 100 µM
CCOC(=O)[C@@]1(C)CC[C@]2(C)CC[C@]3(C)C(=CC(=O)[C@@H]4[C@@]5(C)CC[C@H](OC(=O)CCC(=O)Nc6nc7ccc(Br)cc7s6)C(C)(C)[C@@H]5CC[C@]43C)[C@@H]2C1 | 16.1 µM | 5.07 µM | 15.9 µM | 14.2 µM | 19 µM
CC1(C)[C@@H](O)CC[C@]2(C)[C@H]3C(=O)C=C4[C@@H]5C[C@@](C)(C(=O)Nc6nc7ccccc7s6)CC[C@]5(C)CC[C@@]4(C)[C@]3(C)CC[C@@H]12 | 71.4 µM | 89.5 µM | 80.7 µM | 75.4 µM | 88 µM
CC(=O)O[C@H]1CC[C@]2(C)[C@H]3C(=O)C=C4[C@@H]5C[C@@](C)(C(=O)Nc6nc7ccc(Br)cc7s6)CC[C@]5(C)CC[C@@]4(C)[C@]3(C)CC[C@H]2C1(C)C | 78.1 µM | 81.9 µM | 76.8 µM | 69.7 µM | 86 µM
CC1(C)[C@@H](O)CC[C@]2(C)[C@H]3C(=O)C=C4[C@@H]5C[C@@](C)(C(=O)Nc6nc7ccc(F)cc7s6)CC[C@]5(C)CC[C@@]4(C)[C@]3(C)CC[C@@H]12 | 31.1 µM | 32.3 µM | 31.5 µM | 32.2 µM | 36.4 µM
CC1(C)[C@@H](O)CC[C@]2(C)[C@H]3C(=O)C=C4[C@@H]5C[C@@](C)(C(=O)Nc6nc7c(F)cccc7s6)CC[C@]5(C)CC[C@@]4(C)[C@]3(C)CC[C@@H]12 | 41.2 µM | 45.7 µM | 42.5 µM | 36.5 µM | 45.6 µM
CC(=O)O[C@H]1CC[C@]2(C)[C@H]3C(=O)C=C4[C@@H]5C[C@@](C)(C(=O)Nc6nc7c(Cl)cccc7s6)CC[C@]5(C)CC[C@@]4(C)[C@]3(C)CC[C@H]2C1(C)C | > 100 µM | > 100 µM | > 100 µM | > 100 µM | > 100 µM
CC(=O)O[C@H]1CC[C@]2(C)[C@H]3C(=O)C=C4[C@@H]5C[C@@](C)(C(=O)Nc6nc7c(C)cccc7s6)CC[C@]5(C)CC[C@@]4(C)[C@]3(C)CC[C@H]2C1(C)C | > 100 µM | > 100 µM | > 100 µM | > 100 µM | > 100 µM
COc1cccc2sc(NC(=O)[C@@]3(C)CC[C@]4(C)CC[C@]5(C)C(=CC(=O)[C@@H]6[C@@]7(C)CC[C@H](O)C(C)(C)[C@@H]7CC[C@]65C)[C@@H]4C3)nc12 | 74.5 µM | > 100 µM | 74.7 µM | 76 µM | 86.3 µM
O=c1[nH]cc(F)c(=O)[nH]1 [FLUOROURACIL] | 15.8 µM | – | 17.2 µM | 19.5 µM | 23.6 µM
